Data: ChEMBL document CHEMBL4689842, “EUbOPEN Chemogenomics Library wave 1” (2021)
Values joined by “and” are separate entries in the source; they are usually repeats but may differ in a detail not shown here. Equal values may be shown once.

System: Fibroblast
Experiment: Multiplex assay against human fibroblast
Assay type: toxicity, cell-based
How it was run: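 Four dyes were applied at seeding to live cells: Hoechst33342, BioTracker Green Microtubule Cytoskeleton Dye, MitoTracker Red and Annexin V Alexa Fluor 680. Imaging after compound addition used a CQ1 microscope at 37°C and 5% CO2. CellPathfinder machine-learning gating then sorted cells into Hoechst high-intensity objects or normal cells, normal cells into healthy, pyknosed or fragmented nuclei, and pyknosed cells into mitotic or apoptotic, with tubulin, mitochondrial-mass and membrane-permeability phenotypes given as per cents of healthy-nucleus cells.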

[1] = 12 h, 1 µM, compound concentration 1 uM, replicate 1
[2] = 12 h, 1 µM, compound concentration 1 uM, replicate 2
[3] = 12 h, 10 µM, compound concentration 10 uM, replicate 1
[4] = 12 h, 10 µM, compound concentration 10 uM, replicate 2
[5] = 24 h, 1 µM, compound concentration 1 uM, replicate 1
[6] = 24 h, 1 µM, compound concentration 1 uM, replicate 2
[7] = 24 h, 10 µM, compound concentration 10 uM, replicate 1
[8] = 24 h, 10 µM, compound concentration 10 uM, replicate 2
[9] = 48 h, 10 µM, compound concentration 10 uM, replicate 1
[10] = 48 h, 10 µM, compound concentration 10 uM, replicate 2
[11] = 48 h, 1 µM, compound concentration 1 uM, replicate 1
[12] = 48 h, 1 µM, compound concentration 1 uM, replicate 2

CNC(=O)c1nn(C)c2c1C(C)(C)Cc1cnc(Nc3ccc(N4CCN(C)CC4)cc3)nc1-2 [MILCICLIB]
Population Apoptotic (%) [1]: 74%
Population Fragmented Nuclei (%) [1]: 26%
Population Healthy Nuclei (%) [1]: 59%
Population Hoechst High Intensity Objects (%) [1]: 6%
Population Membrane Permeable-Phenotype (%) [1]: 15%
Population Mitochondria Different-Phenotype (%) [1]: 7%
Population Mitotic Cells (%) [1]: 25%
Population Normal (%) [1]: 93%
Population Pyknosed Nuclei (%) [1]: 14%
Population Tubulin-Different-Phenotype (%) [1]: 30%
Total Cell Count [1]: 202
Population Apoptotic (%) [2]: 100%
Population Fragmented Nuclei (%) [2]: 64%
Population Healthy Nuclei (%) [2]: 34%
Population Hoechst High Intensity Objects (%) [2]: 34%
Population Membrane Permeable-Phenotype (%) [2]: 13%
Population Mitochondria Different-Phenotype (%) [2]: 31%
Population Mitotic Cells (%) [2]: 0%
Population Normal (%) [2]: 65%
Population Pyknosed Nuclei (%) [2]: 1%
Population Tubulin-Different-Phenotype (%) [2]: 54%
Total Cell Count [2]: 97
Population Apoptotic (%) [3]: 61% and 65% and 87%
Population Fragmented Nuclei (%) [3]: 29% and 25% and 26%
Population Healthy Nuclei (%) [3]: 40% and 48% and 55%
Population Hoechst High Intensity Objects (%) [3]: 11% and 12% and 13%
Population Mitochondria Different-Phenotype (%) [3]: 14% and 12% and 10%
Population Normal (%) [3]: 88% and 87% and 86%
Population Pyknosed Nuclei (%) [3]: 30% and 25% and 18%
Population Tubulin-Different-Phenotype (%) [3]: 77% and 74% and 40%
Population Apoptotic (%) [4]: 66% and 73% and 60%
Population Healthy Nuclei (%) [4]: 30% and 54% and 62%
Population Mitotic Cells (%) [4]: 33% and 26% and 40%
Population Normal (%) [4]: 70% and 90% and 97%
Total Cell Count [4]: 99 and 122 and 65
Population Apoptotic (%) [5]: 78%
Population Fragmented Nuclei (%) [5]: 27%
Population Healthy Nuclei (%) [5]: 57%
Population Hoechst High Intensity Objects (%) [5]: 12%
Population Membrane Permeable-Phenotype (%) [5]: 7%
Population Mitochondria Different-Phenotype (%) [5]: 13%
Population Mitotic Cells (%) [5]: 21%
Population Normal (%) [5]: 87%
Population Pyknosed Nuclei (%) [5]: 14%
Population Tubulin-Different-Phenotype (%) [5]: 33%
Total Cell Count [5]: 224
Population Apoptotic (%) [6]: 50%
Population Fragmented Nuclei (%) [6]: 60%
Population Healthy Nuclei (%) [6]: 33%
Population Hoechst High Intensity Objects (%) [6]: 33%
Population Membrane Permeable-Phenotype (%) [6]: 10%
Population Mitochondria Different-Phenotype (%) [6]: 30%
Population Mitotic Cells (%) [6]: 50%
Population Normal (%) [6]: 66%
Population Pyknosed Nuclei (%) [6]: 6%
Population Tubulin-Different-Phenotype (%) [6]: 40%
Total Cell Count [6]: 90
Population Apoptotic (%) [7]: 84% and 46% and 60%
Population Fragmented Nuclei (%) [7]: 37% and 29% and 34%
Population Healthy Nuclei (%) [7]: 47% and 50%
Population Hoechst High Intensity Objects (%) [7]: 20% and 12% and 15%
Population Mitochondria Different-Phenotype (%) [7]: 16% and 28% and 27%
Population Normal (%) [7]: 79% and 87% and 84%
Population Pyknosed Nuclei (%) [7]: 15% and 22%
Population Tubulin-Different-Phenotype (%) [7]: 46% and 80% and 58%
Population Apoptotic (%) [8]: 50% and 66% and 86%
Population Healthy Nuclei (%) [8]: 34% and 49% and 61%
Population Hoechst High Intensity Objects (%) [8]: 18%
Population Normal (%) [8]: 81%
Population Tubulin-Different-Phenotype (%) [8]: 35% and 100%
Total Cell Count [8]: 110 and 78 and 118
Population Apoptotic (%) [9]: 25% and 33%
Population Fragmented Nuclei (%) [9]: 45% and 39%
Population Healthy Nuclei (%) [9]: 42% and 49%
Population Hoechst High Intensity Objects (%) [9]: 15% and 19%
Population Membrane Permeable-Phenotype (%) [9]: 22% and 10%
Population Mitochondria Different-Phenotype (%) [9]: 15% and 22%
Population Mitotic Cells (%) [9]: 75% and 66%
Population Normal (%) [9]: 84% and 80%
Population Pyknosed Nuclei (%) [9]: 11%
Population Tubulin-Different-Phenotype (%) [9]: 68% and 80%
Total Cell Count [9]: 124 and 166
Population Apoptotic (%) [10]: 66%
Population Fragmented Nuclei (%) [10]: 35% and 36%
Population Healthy Nuclei (%) [10]: 62% and 60%
Population Hoechst High Intensity Objects (%) [10]: 18% and 14%
Population Membrane Permeable-Phenotype (%) [10]: 16% and 11%
Population Mitochondria Different-Phenotype (%) [10]: 11% and 17%
Population Mitotic Cells (%) [10]: 33%
Population Normal (%) [10]: 81% and 85%
Population Pyknosed Nuclei (%) [10]: 2%
Population Tubulin-Different-Phenotype (%) [10]: 84% and 96%
Total Cell Count [10]: 169 and 170

O=C(O)c1ccc2cc(-c3ccc(O)c(C45CC6CC(CC(C6)C4)C5)c3)ccc2c1 [O-DEMETHYLATED ADAPALENE]
Population Apoptotic (%) [1]: 57%
Population Fragmented Nuclei (%) [1]: 36%
Population Healthy Nuclei (%) [1]: 20%
Population Hoechst High Intensity Objects (%) [1]: 18%
Population Membrane Permeable-Phenotype (%) [1]: 31%
Population Mitochondria Different-Phenotype (%) [1]: 21%
Population Mitotic Cells (%) [1]: 42%
Population Normal (%) [1]: 81%
Population Pyknosed Nuclei (%) [1]: 43%
Population Tubulin-Different-Phenotype (%) [1]: 60%
Total Cell Count [1]: 249
Population Apoptotic (%) [2]: 100%
Population Fragmented Nuclei (%) [2]: 8%
Population Healthy Nuclei (%) [2]: 87%
Population Hoechst High Intensity Objects (%) [2]: 9%
Population Membrane Permeable-Phenotype (%) [2]: 6%
Population Mitochondria Different-Phenotype (%) [2]: 16%
Population Mitotic Cells (%) [2]: 0%
Population Normal (%) [2]: 90%
Population Pyknosed Nuclei (%) [2]: 3%
Population Tubulin-Different-Phenotype (%) [2]: 16%
Total Cell Count [2]: 62
Population Apoptotic (%) [3]: 72%
Population Fragmented Nuclei (%) [3]: 32%
Population Healthy Nuclei (%) [3]: 37%
Population Hoechst High Intensity Objects (%) [3]: 16%
Population Membrane Permeable-Phenotype (%) [3]: 44%
Population Mitochondria Different-Phenotype (%) [3]: 0%
Population Mitotic Cells (%) [3]: 27%
Population Normal (%) [3]: 83%
Population Pyknosed Nuclei (%) [3]: 30%
Population Tubulin-Different-Phenotype (%) [3]: 33%
Total Cell Count [3]: 115
Population Apoptotic (%) [4]: 100%
Population Fragmented Nuclei (%) [4]: 11%
Population Healthy Nuclei (%) [4]: 87%
Population Hoechst High Intensity Objects (%) [4]: 2%
Population Membrane Permeable-Phenotype (%) [4]: 1%
Population Mitochondria Different-Phenotype (%) [4]: 16%
Population Mitotic Cells (%) [4]: 0%
Population Normal (%) [4]: 97%
Population Pyknosed Nuclei (%) [4]: 1%
Population Tubulin-Different-Phenotype (%) [4]: 25%
Total Cell Count [4]: 83
Population Apoptotic (%) [5]: 53%
Population Fragmented Nuclei (%) [5]: 35%
Population Healthy Nuclei (%) [5]: 20%
Population Hoechst High Intensity Objects (%) [5]: 23%
Population Membrane Permeable-Phenotype (%) [5]: 29%
Population Mitochondria Different-Phenotype (%) [5]: 18%
Population Mitotic Cells (%) [5]: 46%
Population Normal (%) [5]: 76%
Population Pyknosed Nuclei (%) [5]: 43%
Population Tubulin-Different-Phenotype (%) [5]: 45%
Total Cell Count [5]: 236
Population Apoptotic (%) [6]: 100%
Population Fragmented Nuclei (%) [6]: 7%
Population Healthy Nuclei (%) [6]: 89%
Population Hoechst High Intensity Objects (%) [6]: 6%
Population Membrane Permeable-Phenotype (%) [6]: 6%
Population Mitochondria Different-Phenotype (%) [6]: 30%
Population Mitotic Cells (%) [6]: 0%
Population Normal (%) [6]: 93%
Population Pyknosed Nuclei (%) [6]: 3%
Population Tubulin-Different-Phenotype (%) [6]: 18%
Total Cell Count [6]: 60
Population Apoptotic (%) [7]: 57%
Population Fragmented Nuclei (%) [7]: 28%
Population Healthy Nuclei (%) [7]: 42%
Population Hoechst High Intensity Objects (%) [7]: 21%
Population Membrane Permeable-Phenotype (%) [7]: 55%
Population Mitochondria Different-Phenotype (%) [7]: 0%
Population Mitotic Cells (%) [7]: 42%
Population Normal (%) [7]: 78%
Population Pyknosed Nuclei (%) [7]: 29%
Population Tubulin-Different-Phenotype (%) [7]: 44%
Total Cell Count [7]: 113
Population Apoptotic (%) [8]: 0%
Population Fragmented Nuclei (%) [8]: 14%
Population Healthy Nuclei (%) [8]: 81%
Population Hoechst High Intensity Objects (%) [8]: 7%
Population Membrane Permeable-Phenotype (%) [8]: 7%
Population Mitochondria Different-Phenotype (%) [8]: 26%
Population Mitotic Cells (%) [8]: 100%
Population Normal (%) [8]: 92%
Population Pyknosed Nuclei (%) [8]: 3%
Population Tubulin-Different-Phenotype (%) [8]: 28%
Total Cell Count [8]: 83
Population Apoptotic (%) [11]: 78%
Population Fragmented Nuclei (%) [11]: 61%
Population Healthy Nuclei (%) [11]: 26%
Population Hoechst High Intensity Objects (%) [11]: 43%
Population Membrane Permeable-Phenotype (%) [11]: 2%
Population Mitochondria Different-Phenotype (%) [11]: 15%
Population Mitotic Cells (%) [11]: 21%
Population Normal (%) [11]: 56%
Population Pyknosed Nuclei (%) [11]: 12%
Population Tubulin-Different-Phenotype (%) [11]: 5%
Total Cell Count [11]: 267
Population Apoptotic (%) [12]: 71%
Population Fragmented Nuclei (%) [12]: 18%
Population Healthy Nuclei (%) [12]: 71%
Population Hoechst High Intensity Objects (%) [12]: 14%
Population Membrane Permeable-Phenotype (%) [12]: 11%
Population Mitochondria Different-Phenotype (%) [12]: 1%
Population Mitotic Cells (%) [12]: 28%
Population Normal (%) [12]: 85%
Population Pyknosed Nuclei (%) [12]: 9%
Population Tubulin-Different-Phenotype (%) [12]: 28%
Total Cell Count [12]: 87
Population Apoptotic (%) [9]: 85%
Population Fragmented Nuclei (%) [9]: 52%
Population Healthy Nuclei (%) [9]: 40%
Population Hoechst High Intensity Objects (%) [9]: 20%
Population Membrane Permeable-Phenotype (%) [9]: 35%
Population Mitochondria Different-Phenotype (%) [9]: 0%
Population Mitotic Cells (%) [9]: 14%
Population Normal (%) [9]: 79%
Population Pyknosed Nuclei (%) [9]: 7%
Population Tubulin-Different-Phenotype (%) [9]: 35%
Total Cell Count [9]: 116
Population Apoptotic (%) [10]: 66%
Population Fragmented Nuclei (%) [10]: 37%
Population Healthy Nuclei (%) [10]: 58%
Population Hoechst High Intensity Objects (%) [10]: 14%
Population Membrane Permeable-Phenotype (%) [10]: 24%
Population Mitochondria Different-Phenotype (%) [10]: 4%
Population Mitotic Cells (%) [10]: 33%
Population Normal (%) [10]: 85%
Population Pyknosed Nuclei (%) [10]: 3%
Population Tubulin-Different-Phenotype (%) [10]: 46%
Total Cell Count [10]: 99
